Calls of active or inactive are those of the source. The rule behind the calls is not given here.

Consider five compounds from ChEMBL document CHEMBL1140836, “Hybrid angiogenesis inhibitors: synthesis and biological evaluation of bifunctional compounds based on 1-deoxynojirimycin and aryl-1,2,3-triazoles” (Bioorg Med Chem Lett, 2008).

Assay [1] is described as follows: (§1) Growth inhibition of bovine BAEC by MTT assay. In kind it is functional, cell-based. The settings on record: Bos taurus. In short, it runs like this: (§2)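 BAECs in RPMI 1640 with 10% heat-inactivated FBS, 3 × 10³ cells/well, seeded overnight, then exposed to compounds (10⁻⁶–10⁻³ M) for 48 h at 37 °C, 5% CO₂. MTT added to 0.5 mg/mL final, 3 h at 37 °C; formazan dissolved in DMSO, absorbance at 570 nm. Quadruplicate wells, experiments repeated at least twice; IC₅₀ determined.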
Background: Formazan colour is commonly taken as a measure of viable cells.

A further assay deals with T1, Alpha-glucosidase (Geobacillus stearothermophilus, UniProt P94451).
T1 sequence (P94451 whole entry): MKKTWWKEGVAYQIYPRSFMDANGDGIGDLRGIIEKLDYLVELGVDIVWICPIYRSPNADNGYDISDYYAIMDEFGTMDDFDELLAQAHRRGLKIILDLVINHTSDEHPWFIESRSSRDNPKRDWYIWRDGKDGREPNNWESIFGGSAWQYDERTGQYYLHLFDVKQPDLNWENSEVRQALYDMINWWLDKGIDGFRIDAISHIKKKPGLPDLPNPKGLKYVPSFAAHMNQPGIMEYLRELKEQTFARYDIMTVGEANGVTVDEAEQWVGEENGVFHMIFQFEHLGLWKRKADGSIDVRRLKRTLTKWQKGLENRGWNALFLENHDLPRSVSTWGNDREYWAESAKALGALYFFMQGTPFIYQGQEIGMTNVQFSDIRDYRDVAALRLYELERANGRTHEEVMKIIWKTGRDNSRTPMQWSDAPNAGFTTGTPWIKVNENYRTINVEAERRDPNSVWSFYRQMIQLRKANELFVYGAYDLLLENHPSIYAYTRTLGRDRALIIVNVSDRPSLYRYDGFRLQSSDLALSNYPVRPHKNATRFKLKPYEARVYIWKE
Briefly: (§3) Inhibition of alpha glucosidase from bacillus stearothermophilus.

The test system of assay [2] is BAEC. As to the kind of experiment: Antiangiogenesis activity in bovine BAEC cells assessed as inhibition of tube formation on Matrigel at 0.2 mM. It counts as functional, cell-based. Particulars: Bos taurus. In outline: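 BAECs pretreated with compound (0.2 mM) 24 h, harvested, 3 × 10⁴ cells/0.1 ml in RPMI 1640 with 10 ng/mL bFGF plus 0.2 mM compound (controls bFGF only), layered on growth factor–reduced Matrigel polymerized 1 h at 37 °C; 8 h at 37 °C, 5% CO₂. Tubes counted in at least five microscope fields, averaged per field; repeated at least twice.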

Assay [3] has as its target T2, Alpha-glucosidase (Geobacillus stearothermophilus) (UniProt P94451).
T2 sequence (whole entry): T1 sequence (P94451 whole entry)
The assay is described as §3.

Assay [4] concerns the target Methionine aminopeptidase 2 (Homo sapiens) (UniProt P50579). Briefly: Inhibition of MetAP2.
Assay [5] deals with BAEC. The assay is described as §1. Particulars: Bos taurus. It counts as functional, cell-based. In short, it runs like this:
as §2

Sequence of Methionine aminopeptidase 2 (Homo sapiens) (P50579 2-478 limits assumed): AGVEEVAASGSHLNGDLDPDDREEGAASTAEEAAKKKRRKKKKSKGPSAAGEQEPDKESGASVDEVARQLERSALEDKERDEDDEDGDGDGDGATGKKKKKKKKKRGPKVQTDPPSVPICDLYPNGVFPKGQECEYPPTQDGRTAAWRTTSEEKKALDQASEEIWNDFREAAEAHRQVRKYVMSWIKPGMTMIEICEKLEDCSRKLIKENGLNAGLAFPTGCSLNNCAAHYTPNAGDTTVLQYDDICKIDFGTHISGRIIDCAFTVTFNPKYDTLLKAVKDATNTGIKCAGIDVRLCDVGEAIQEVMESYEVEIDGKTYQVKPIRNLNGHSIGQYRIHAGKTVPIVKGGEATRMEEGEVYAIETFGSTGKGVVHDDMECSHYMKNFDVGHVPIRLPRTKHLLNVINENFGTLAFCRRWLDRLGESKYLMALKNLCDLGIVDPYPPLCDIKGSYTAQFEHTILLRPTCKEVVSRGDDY

As to `OC[C@@H]1[C@@H](O)[C@H](O)[C@@H](O)CN1CCCCOc1cccc(-c2cnn[nH]2)c1`, the values for the IC50 (in assay [1]; against Alpha-glucosidase) were 797 µM and 6.07 µM, respectively. Further, in the assay on BAEC [2], the outcome was inactive.
`OC[C@@H]1[C@@H](O)[C@H](O)[C@@H](O)CN1CCCCCCCCOc1cccc(-c2cnn[nH]2)c1`: the IC50 (as a rule, the point on the concentration scale where inhibition reaches its midpoint) was found to be 105 µM in assay [1] and 1.15 µM against Alpha-glucosidase.
Take `COc1cccc(-c2cnn[nH]2)c1`: the IC50 in assay [1] is 347 µM. Further, the result in assay [3] was inactive. Moreover, the outcome in assay [4] was Active.
In the case of `OC[C@H]1NC[C@H](O)[C@@H](O)[C@@H]1O`, the outcome in the assay on BAEC [5] was inactive.
In the case of `OC[C@@H]1[C@@H](O)[C@H](O)[C@@H](O)CN1CCCCCCOc1cccc(-c2cnn[nH]2)c1`, the results for the IC50 (in assay [1]; against Alpha-glucosidase) were 610 µM and 2.41 µM, respectively. Besides, in the assay on BAEC [2], the outcome was inactive.
